Reference: ChEMBL document CHEMBL1926571, “Design, synthesis and the effect of 1,2,3-triazole sialylmimetic neoglycoconjugates on Trypanosoma cruzi and its cell surface trans-sialidase” (Bioorg Med Chem, 2012)

Legend:
[1] = (§1) Inhibition of Trypanosoma cruzi trans-Sialidase
[2] = Cytotoxicity against C57BL/6 mouse spleen cells assessed as cell death at 250 to 780 uM mM after 24 hrs by propidium iodide staining-based flow cytometric analysis; conditions: 7.8 µM, in the assay text read “250 to 7.8 uM” for “250 to 780 uM mM”
Procedure, shortened: (§2)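 Spleen cells from C57BL/6 mice, red cells lysed 5 min (Tris-HCl pH 7.5/ammonium chloride), in RPMI 1640 with 10% FBS at 5×10^5 cells/well, exposed to a range of compound concentrations for 24 h at 37 °C. Tween 20 at 0.5% as death control. Stained with 10 µg/mL propidium iodide, read by flow cytometry.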

Trypanosoma cruzi [3] = experiment: Antitrypanosomal activity against Trypanosoma cruzi […] infected in monkey LLC-MK2 cells after 4 days by beta-galactosidase reporter gene assay; assay type: functional, organism-based; conditions: LLC-MK2, 96 h
Procedure, shortened: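 LLC-MK2 cells in phenol-red-free RPMI with 10% FBS, 2×10^3/well, grown 24 h, then infected with 1×10^4 trypomastigotes of T. cruzi Tulahuen expressing E. coli β-galactosidase; compounds added 24 h later (0.5 mM–3.5 µM) for 4 days. Lysed with PBS/0.5% Triton X-100 containing 100 µM CPRG, 4 h at 37 °C, A570. Concentration giving 50% trypanocidal activity reported as IC50.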

Trypanosoma cruzi [4] = experiment: Inhibition of Trypanosoma cruzi N-terminus His-tagged trans-Sialidase using MuNANA as substrate at 0.5 mM after 10 mins by fluorometric analysis
Procedure, shortened: (§3)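 Recombinant His-tagged 70 kDa enzyme truncated of C-terminal repeats, retaining catalytic N-terminal domain. Triplicate wells: pH 7.4 phosphate buffer, enzyme and inhibitor (added as 4.0 or 2.0 mM solution, 1.0 or 0.5 mM final) preincubated 10 min at 26 °C; MuNANA added at 0.1 mM final. Released methylumbelliferone fluorescence (ex 360/em 460 nm) read after 10 min; percent inhibition.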

Trypanosoma cruzi [5] = experiment: Inhibition of Trypanosoma cruzi N-terminus His-tagged trans-Sialidase using MuNANA as substrate at 1 mM after 10 mins by fluorometric analysis; procedure, shortened: as §3
[6] = Cytotoxicity against C57BL/6 mouse spleen cells assessed as cell death at 0.5 mM after 24 hrs by propidium iodide staining-based flow cytometric analysis; conditions: 500 µM; procedure, shortened: as §2
Trypanosoma cruzi [7] = experiment: as §1; conditions: concentration not given here
[8] = Cytotoxicity against C57BL/6 mouse spleen cells assessed as cell death at 500 to 780 uM mM after 24 hrs by propidium iodide staining-based flow cytometric analysis; conditions: 7.8 µM, in the assay text read “500 to 7.8 uM” for “500 to 780 uM”; procedure, shortened: as §2
[9] = Binding affinity to Trypanosoma cruzi trans-Sialidase by surface plasmon resonance assay

IC50 [1] [µM] | IC50 (Trypanosoma cruzi [3]) [µM] | inhibition (Trypanosoma cruzi [4]) [%] | inhibition (Trypanosoma cruzi [5]) [%] | SMILES | also measured
0.6 | – | – | – | Cc1ccc(S(=O)(=O)N2c3ccccc3C(=O)C3=Cc4cc(O)c(O)c5c(O)c(O)cc(c45)C32)cc1 (centres undefined) | –
2.5 | – | – | – | Cc1ccc(S(=O)(=O)Nc2cccc(C(=O)/C=C/c3ccc(O)c(O)c3)c2)cc1 | –
– | 475 | 1.5 | 88 | CC(=O)N[C@H]1[C@H]([C@H](O)[C@H](O)CO)O[C@@](OCc2cn([C@@H]3O[C@H](CO)[C@H](O)[C@H](O)[C@H]3O)nn2)(C(=O)O)C[C@@H]1O | Activity [6]: > 80%
– | > 2000 | 1.5 | 69 | CC(=O)N[C@H]1[C@H]([C@H](O)[C@H](O)CO)O[C@@](OCc2cn([C@H]3[C@@H](O)[C@H](O)O[C@H](CO)[C@@H]3O)nn2)(C(=O)O)C[C@@H]1O | Activity [8]: Non-toxic
0.9 | – | – | – | Cc1ccc(S(=O)(=O)Nc2ccc(C(=O)/C=C/c3ccc(O)c(O)c3)cc2)cc1 | –
– | 726 | 1.5 | 67 | CC(=O)N[C@H]1[C@H]([C@H](O)[C@H](O)CO)O[C@@](OCc2cn([C@@H]3[C@@H](O)[C@@H](O)O[C@H](CO)[C@H]3O)nn2)(C(=O)O)C[C@@H]1O | Activity [8]: Non-toxic
0.58 | – | – | – | O=c1c(O)c(-c2cc(O)c(O)c(O)c2)oc2cc(O)cc(O)c12 [MYRICETIN] | –

Further lines, the compound ahead of its results:

SMILES | IC50 [1] [µM] | IC50 (Trypanosoma cruzi [3]) [µM] | inhibition (Trypanosoma cruzi [4]) [%] | inhibition (Trypanosoma cruzi [5]) [%] | also measured
CC(=O)N[C@H]1[C@H]([C@H](O)[C@H](O)CO)O[C@@](OCc2cn(C[C@H]3O[C@H](O)[C@H](O)[C@@H](O)[C@H]3O)nn2)(C(=O)O)C[C@@H]1O | – | 260 | 30 | 91 | Activity [2]: Non-toxic; Activity [6]: 55%
CCCCCCCCO[C@@H]1O[C@H](COC)[C@H](O)[C@H](O)[C@H]1O | – | – | – | – | inhibition (Trypanosoma cruzi [7]): 75%
CO[C@H]1O[C@H](CO)[C@H](O)[C@H](OCc2cn(C(C(=O)O)C(C)O)nn2)[C@H]1O (some centres undefined) | – | 369 | 1.5 | 5 | Activity [6]: > 80%
CCCCCCCCO[C@@H]1O[C@H](CO)[C@H](O)[C@H](O)[C@H]1O | – | – | – | – | inhibition (Trypanosoma cruzi [7]): 84%
CC(=O)N[C@H]1[C@H]([C@H](O)[C@H](O)CO)O[C@@](CCCc2ccccc2)(C(=O)O)C[C@@H]1O | – | – | – | – | Kd [9]: 160 µM
O=C(Cn1ccnc1[N+](=O)[O-])NCc1ccccc1 [BENZNIDAZOLE] | – | 125 | – | – | –
